PAFAH2 inh: inhibitors of human PAFAH2. Q99487. recombinant PAFAH2, FP-rhodamine activity probe, fluorescence polarization. inhibition, % at 3.39 µM. 340,000 tested, 0.99% active. AID 492956;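 active = inhibition above the mean over all tested compounds plus 3 SD, cut at about 30% in these data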;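 note: inhibitors block probe labeling of enzyme so polarization drops; 0% = enzyme with DMSO and 100% = wells lacking PAFAH2 protein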
pPAFAH inh: inhibitors of human plasma PAF acetylhydrolase (pPAFAH); Q13093; recombinant pPAFAH, FP-rhodamine probe fluorescence polarization; inhibition, % at 3.39 µM; 330,000 tested, 1.5% active;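 active = inhibition above the mean inhibition across the screen plus 3 SD, cut at about 25% in these data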;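 note: inhibitors block binding of the rhodamine activity-based probe so polarization drops; 0% = enzyme with DMSO and 100% = wells lacking pPAFAH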
Target sequence (Q13093 whole entry, looked up): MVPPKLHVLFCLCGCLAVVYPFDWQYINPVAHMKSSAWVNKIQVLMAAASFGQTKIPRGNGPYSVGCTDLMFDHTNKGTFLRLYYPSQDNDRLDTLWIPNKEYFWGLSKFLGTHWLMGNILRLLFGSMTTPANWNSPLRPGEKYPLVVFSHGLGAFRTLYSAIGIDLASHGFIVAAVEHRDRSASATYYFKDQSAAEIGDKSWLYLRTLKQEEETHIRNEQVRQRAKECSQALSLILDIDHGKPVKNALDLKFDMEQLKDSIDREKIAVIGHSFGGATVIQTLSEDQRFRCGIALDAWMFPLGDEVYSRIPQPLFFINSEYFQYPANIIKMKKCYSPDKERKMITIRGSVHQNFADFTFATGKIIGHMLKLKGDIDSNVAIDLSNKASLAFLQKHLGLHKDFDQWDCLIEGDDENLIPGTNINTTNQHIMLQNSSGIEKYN
IMP-1 inh: blocks Pseudomonas aeruginosa IMP-1 metallo-beta-lactamase | 290,000 tested, 0.45% active | purified IMP-1, nitrocefin hydrolysis, epi-absorbance fluorescence | inhibition, % at 5.6 µM;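 active = inhibition above the mean plus 3 SD of all compounds in the same screening run, cut at about 4.5% in these data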;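 note: 0% = IMP-1 with DMSO and 100% = DMSO wells lacking enzyme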
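assay system = purified recombinant IMP-1 metallo-beta-lactamase enzyme | schedule = 15 min preincubation plus 25 min reaction at 25 °C | signal = Epi-absorbance fluorescence, 480 nm excitation, 530 nm emission | read-out basis = percent inhibition from optical density relative to buffer-blank wells | controls = IMP-1 with DMSO as 0%, enzyme-free DMSO as 100%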
PAFAH1B3 FP inh: inhibitors of human PAFAH1B3; Q15102; recombinant PAFAH1B3, FP-rhodamine probe, fluorescence polarization; inhibition, % at 3.39 µM; 340,000 tested, 0.28% active; AID 492972;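 active = inhibition above the screen-wide average of all tested compounds plus 3 SD, cut at about 25% in these data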;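 note: 0% = enzyme with DMSO only and 100% = wells lacking PAFAH1B3 protein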
Target sequence (Q15102 whole entry, looked up): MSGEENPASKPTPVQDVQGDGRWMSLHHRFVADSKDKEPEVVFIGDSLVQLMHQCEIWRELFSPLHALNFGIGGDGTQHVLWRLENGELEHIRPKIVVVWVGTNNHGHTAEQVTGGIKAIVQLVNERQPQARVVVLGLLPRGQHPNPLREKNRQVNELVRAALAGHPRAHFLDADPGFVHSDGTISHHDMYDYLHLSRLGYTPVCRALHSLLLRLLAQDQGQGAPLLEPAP
VIM-2 inh: inhibitors of Pseudomonas aeruginosa VIM-2 metallo-beta-lactamase; purified VIM-2, nitrocefin hydrolysis, epi-absorbance fluorescence; 290,000 tested, 0.89% active; inhibition, % at 5.6 µM;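 active = inhibition above the mean of all tested compounds plus 3 SD, cutoff set per screening run, cut at about 7.5% in these data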;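 note: red hydrolysis product quenches plate fluorescence so inhibitors raise well fluorescence; 0% = enzyme with DMSO and 100% = DMSO without enzyme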
PAFAH1B2 inh: PAFAH1B2 (human) inhibition; 340,000 tested, 1.2% active; inhibition, % at 3.39 µM; recombinant PAFAH1B2, FP-rhodamine activity probe, fluorescence polarization; AID 492953; P68402;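 active = inhibition above the mean of all tested compounds plus 3 SD, cut at about 24% in these data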;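 note: 0% = enzyme with DMSO and 100% = wells lacking PAFAH1B2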
pPAFAH confirm: confirmation of human plasma PAF acetylhydrolase (pPAFAH) inhibitors; recombinant pPAFAH, FP-Rh probe fluorescence polarization; inhibition, % at 3.39 µM; shares compounds with pPAFAH inh; 2,300 tested, 72% active;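 active = mean inhibition of the triplicate above the hit cutoff set for the earlier primary screen, cut at about 25% in these data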;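 note: 0% = enzyme with DMSO and 100% = wells lacking pPAFAH enzyme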
Active calls of the source: *; x = no result shown; ! = not confirmed by another sample. Shown are actives, neighbours in structure and some others; about 3.6% of the full set was active somewhere.

SMILES | PAFAH2 inh | pPAFAH inh | IMP-1 inh | PAFAH1B3 FP inh | VIM-2 inh | PAFAH1B2 inh | pPAFAH confirm
O=C1CCCC2=C1C(c1ccco1)Nc1ccc3ccccc3c12 (configuration not stated) | 26 | 40* | 0 | 3 | 7 | 2 | 29*
Cc1ccc2c(CC(=O)NCC3COc4ccccc4O3)coc2c1 (configuration not stated) | 2 | 37* | -4 | 3 | -3 | 10 | 7
CCCCn1c(N)c(N(CCOC)C(=O)c2ccc(-c3cccc(C(F)(F)F)c3)o2)c(=O)[nH]c1=O | -10 | 39* | x | 1 | x | 2 | 17
CN(C)c1ccnc(Oc2ccccc2)c1C#N | -5 | x | 0 | 0 | 2 | 4 | x
COc1ccc(N(Cc2cc3cccc(C)c3[nH]c2=O)S(=O)(=O)c2ccc(OC)cc2)cc1 | 5 | 66* | 1 | 8 | -2 | 5 | 2
N#Cc1ccc(Nc2nc(-c3ccc(O)cc3O)cs2)cc1C(F)(F)F | 9 | 35* | x | 26* | x | 11 | 27*
COC(CNS(=O)(=O)c1cc2c3c(c1)CCN3C(=O)CC2)OC | -4 | 4 | -2 | 3 | -2 | 3 | x
O=C1c2nc3cc(-c4ccco4)[nH]n3c(=O)c2CN1Cc1ccccc1 | x | 35* | -5 | x | -3 | x | 12
O=C1c2ccc(-c3ccc(F)cc3OCc3ccccc3)cc2S(=O)(=O)c2cccc(C(=O)N3CCCC3)c21 | 8 | 46* | x | 5 | x | 12 | 45*
O=C(O)c1cc(-c2ccco2)nc2ccc(Br)cc12 | 45*! | 63*! | -3 | 22 | -4 | 14 | 7
O=C1NN(c2ccc(F)c(Cl)c2)C(=O)/C1=C\c1cccc(OC(=O)c2cccs2)c1 | 34* | 40* | 0 | 12 | -3 | 42* | 41*
N#Cc1c(SCC(=O)Nc2nc3ccccc3s2)sc2c(O)cc(=O)[nH]c12 | 35* | 41* | x | 28* | x | 19 | 31*
O=[N+]([O-])c1ccccc1N/N=C\c1ccccc1Cl | -4 | -1 | -2 | -7 | -3 | -5 | x
O=C(COC(=O)CCN1C(=O)c2cccc([N+](=O)[O-])c2C1=O)NCc1ccccc1 | 4 | 3 | -3 | 6 | -1 | -2 | x
Cn1[nH]cc(C=NC(N)=O)c1=O | -1 | x | x | 17 | x | -1 | x
O=C(Nc1ccc(S(=O)(=O)Nc2nccs2)cc1)c1ccc(=O)[nH]c1 | 10 | 39* | -1 | 30* | 1 | 12 | 5
Nc1ccc2c(c1Cl)C(=O)c1ccc(N)c(Cl)c1C2=O | 20 | x | -1 | 15 | 1 | 9 | x
CCCCc1cc(=O)oc2c(CN3CCCC3)c(O)ccc12 | 0 | -3 | 1 | 4 | -1 | 4 | x
O=C(COC(=O)Cc1ccc(Cl)cc1)NCc1ccco1 | 11 | 15 | x | 14 | x | 4 | x
C=CCN(CC(=O)Nc1cccnc1)S(=O)(=O)c1ccc(Cl)cc1 | 5 | 3 | x | 2 | x | 6 | x
O=C(CCO)c1ccc(O)cc1 | 14 | 37* | -2 | 11 | -2 | 7 | 17
NC1(C(=O)O)CCCCC1c1ccccc1 (configuration not stated) | 3 | x | x | 11 | x | 5 | x
O=C(O/N=C1/CCCc2occc21)c1ccccc1 | 18 | 6 | 0 | 5 | -1 | -1 | x
OC(c1ccc(F)cc1)C(CN1CCOCC1)c1ccccc1 (configuration not stated) | -2 | -4 | -2 | 10 | 1 | 6 | x
O=C(O)c1[nH]c2ccccc2c1NS(=O)(=O)Cc1ccccc1 | -2 | 38* | -1 | -2 | 3 | 7 | 6
SMILES | PAFAH2 inh | pPAFAH inh | IMP-1 inh | PAFAH1B3 FP inh | VIM-2 inh | PAFAH1B2 inh | pPAFAH confirm
O=C(CCCN1C(=O)/C(=C\c2ccco2)SC1=S)Nc1ccc(O)cc1C(=O)O | 39* | 68* | 4 | 3 | -3 | 19 | 11
O=C(O)CN1C(=O)/C(=C\c2cc(Br)ccc2OCc2ccccc2Cl)SC1=S | 24 | 45* | -1 | 9 | 0 | 2 | 75*
O=C(OCN1C(=O)c2ccccc2C1=O)c1cccnc1SC(F)F | 16 | 5 | -1 | 1 | -1 | -1 | x
Cc1ccc(S(=O)(=O)c2cc3c(=O)n4ccccc4nc3n(C)c2=N)cc1C | 5 | 6 | -4 | 6 | 6 | 3 | x
O=C(COC(=O)/C=C/c1ccco1)Nc1ncc(C(F)(F)F)cc1Cl | 8 | 17 | -1 | 1 | -2 | 0 | x
CCCCOc1[nH]c2nc(-c3ccco3)n(Cc3ccco3)c(=N)c2c1C#N | 29 | 57* | -1 | -3 | -3 | 12 | 15
O=C(NCC1CCCO1)C1c2ccccc2C(=O)N1Cc1ccc2c(c1)OCO2 (configuration not stated) | -4 | 0 | 0 | 0 | -1 | -6 | x
CCOC(=O)Cc1cc(=O)n2[nH]c(-c3ccccc3)c(-c3ccccc3)c2n1 | -4 | 43* | -2 | -18 | -4 | -5 | 19
Cc1oc(-c2ccc(F)cc2)cc1-c1nn2c(-c3ccoc3C)nnc2s1 | 16 | 35* | x | 6 | x | 0 | 17
O=C1CCN(CC2CCCCC2)C=C1C(=O)c1ccccc1 | 3 | x | x | 4 | x | 2 | x
N#CC(=C(O)COC(=O)CCCNC(=O)c1ccc(Cl)cc1)c1nc2ccccc2[nH]1 | 7 | x | x | 7 | x | 13 | x
N#C/C=C1/NC(=O)c2ccccc2S1 | -2 | 57* | 0 | 4 | 9.1* | -2 | 5
O=C(Cn1c(O)c(/C=C2\C=Nc3ccccc32)sc1=O)N1CCOCC1 | -3 | 5 | -3 | 1 | -2 | 4 | x
Cc1cc(NS(=O)(=O)c2ccc(NC(=O)/C=C/c3cccc(Cl)c3)cc2)no1 | -13 | 4 | -1 | 1 | -3 | 6 | x
COc1ccccc1NC(=O)CSc1nc(=O)n2cc(C)ccc2n1 | -4 | 4 | x | -4 | x | -2 | x
Cc1cccc(NC(=O)COC(=O)c2ccc3c(=O)n4c(nc3c2)CCC4)c1 | 2 | -6 | -4 | 0 | 0 | 3 | x
O=C(N/N=C/C1CC=CCC1)c1cc2ccccc2cc1O (configuration not stated) | 9 | 44* | -3 | 15 | 1 | 0 | 17
Cn1ccnc1SCC(=O)Nc1cccc2ccccc12 | -10 | 2 | -4 | 7 | 0 | -1 | x
O=[N+]([O-])c1ccc(N/N=C/c2cccc(O)c2O)c(S(=O)(=O)N2CCOCC2)c1 | -14 | 45* | -2 | 4 | -4 | -8 | 57*
